Converted amounts (≈) assume the structure as drawn.
What was measured:
[1] = system: Staphylococcus aureus; assay: Activity at Staphylococcus aureus wild-type DNA topoisomerase 4 subunit ParC
Method in brief: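 Recombinant S. aureus topoisomerase IV (wild-type ParC with ParE; specific activity 25 to 30 U per μg). Stopped with SDS/proteinase K. Linear DNA quantified on gel; CC50 is the mean of two or more assays.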

[2] = system: Staphylococcus aureus; assay: Activity at Staphylococcus aureus DNA topoisomerase 4 subunit ParC S80F mutant
[3] = system: Staphylococcus aureus; assay: Activity at Staphylococcus aureus wild-type GyrA
Method in brief: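 Recombinant S. aureus gyrase (wild-type GyrA with His-tagged GyrB; 250 U per μg). SDS/proteinase K stop. Gel quantitation of linear cleavage product gave CC50, the mean of two or more assays.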

[4] = system: DNA gyrase subunit A (Staphylococcus aureus), P20831 [S84L]; assay: Activity at Staphylococcus aureus wild-type GyrA S84L mutant
[5] = system: Staphylococcus aureus; assay: Antimicrobial activity against Staphylococcus aureus CB190 by broth microdilution method; format: functional
[6] = system: Staphylococcus aureus; assay: Antimicrobial activity against Staphylococcus aureus CB811 harboring quinolone-resistant gyrA S84L mutant gene by broth microdilution method; format: functional
Method in brief: (§1)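 CLSI broth microdilution MIC in cation-adjusted Mueller-Hinton (MHII) broth supplemented with 0.002% (vol/vol) polysorbate 80, included to limit compound loss to plastic surfaces.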

[7] = system: Staphylococcus aureus; assay: Antimicrobial activity against Staphylococcus aureus CB808 harboring quinolone-resistant parC S80F mutant gene by broth microdilution method; format: functional; method in brief: as §1
[8] = system: Staphylococcus aureus; assay: Antimicrobial activity against Staphylococcus aureus CB814 harboring fluoroquinolone-resistant gyrA S84L and parC S80F mutant genes by broth microdilution method; format: functional; method in brief: as §1
[9] = system: Staphylococcus aureus; assay: Antimicrobial activity against Staphylococcus aureus CB370 harboring rifampin-resistant rpoB H481Y mutant gene by broth microdilution method; format: functional; method in brief: as §1
[10] = system: Staphylococcus aureus; assay: Antimicrobial activity against Staphylococcus aureus CB812 harboring rpo B H481Y and gyrA S84L mutant genes by broth microdilution method; format: functional; method in brief: as §1
[11] = system: Staphylococcus aureus; assay: Antimicrobial activity against Staphylococcus aureus CB809 harboring rpoB H481Y and parC S80F mutant genes by broth microdilution method
[12] = system: Staphylococcus aureus; assay: Antimicrobial activity against Staphylococcus aureus CB815 harboring rpoB H481Y, gyrA S84L and parC S80F mutant genes by broth microdilution method

Question: Which results are given for `COc1c(N2CCNC(C)C2)c(F)cc2c(=O)c(C(=O)O)cn(C3CC3)c12` (configuration not stated) [GATIFLOXACIN]?
Answer: CC50 [1]: 0.22 µM; CC50 [2]: 13 µM; CC50 [3]: 0.7 µM; CC50 [4]: 18 µM; MIC [5]: 0.06 µg/mL (≈ 0.16 µM); MIC [6]: 0.12 µg/mL (≈ 0.32 µM); MIC [7]: 0.25 µg/mL (≈ 0.666 µM); MIC [8]: 8 µg/mL (≈ 21.3 µM); MIC [9]: 0.06 µg/mL (≈ 0.16 µM); MIC [10]: 0.12 µg/mL (≈ 0.32 µM); MIC [11]: 0.25 µg/mL (≈ 0.666 µM); MIC [12]: 8 µg/mL (≈ 21.3 µM)

Source: ChEMBL document CHEMBL1275434, “In vitro evaluation of CBR-2092, a novel rifamycin-quinolone hybrid antibiotic: studies of the mode of action in Staphylococcus aureus” (Antimicrob Agents Chemother, 2008)
